A selection: hits, their analogues and other compounds. The true share with any hit is near 1.3%.
EP2 mod: modulators of human EP2 prostaglandin E2 receptor | EP2-expressing cells, cAMP HTRF FRET, PGE2 co-stimulation | P43116 | hit rate 0.83% among 260,000 | induction, % at 25 µM;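 active = compounds whose cAMP rise, as percent of the full-agonist control response, exceeds 60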;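 also: rat C6 glioma line stably carrying human EP2 under a CMV promoter; the protocol text gives 20 µM as final concentration; 100% = response of wells given 1 µM PGE2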
GASC-1 inh: blocks human GASC-1 demethylase activity. Q9H3R0. GST-JMJD2C(1-420) H3K9me3 demethylation, DELFIA europium. inhibition, % at 2.35 µM. hit rate 0.069% among 330,000. AID 2099;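 active = more than half of a compound's replicate wells show inhibition beyond 50%, single wells judged on their own value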;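 also: signal counts dimethyl H3K9 product captured on neutravidin plate; 0% = median of DMSO wells and 100% = 0.3 times that DMSO median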
NR2E3 ag-1: activates human photoreceptor nuclear receptor NR2E3 | Q9Y5X4 | GST-NR2E3/biotin-RetCOR TR-FRET, 1536-well | inhibition of corepressor binding, % at 4.78 µM | hit rate 0.12% among 320,000 | AID 2300;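 active = percent inhibition above the cutoff of mean plus 3 SD of all tested compounds, set per screening campaign, cut at about 20% in these data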;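 also: 0% = DMSO wells and 100% = biotin wells as full block of FRET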
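Material: NR2E3–RetCOR corepressor complex / Incubation: Compound–protein incubation for 5 h at 4 °C / Dosing: compound at 4.8 µM, single dose / Detection: time-resolved FRET / Benchmarks: high control biotin, low control 0.6% DMSO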
Furin inh: inhibitors of human furin; P09958; purified furin, fluorogenic substrate cleavage; inhibition, % at 20 µM or 30 µM; hit rate 0.061% among 220,000; AID 463115; in the data active = inhibition above about 25%
EP2 antag: inhibitors of human EP2 prostaglandin E2 receptor; inhibition, % at 25 µM; hit rate 0.52% among 260,000; C6 glioma cells expressing human EP2, cAMP TR-FRET; cells stimulated with saturating PGE2; P43116;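 active = percent inhibition above 40 after rounding to a whole number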;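 also: rat C6 glioma host cells with rolipram phosphodiesterase inhibitor present; the protocol text gives 20 µM as final concentration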
NR2E3 ag-2: agonists of human NR2E3 nuclear receptor | Q9Y5X4 | CHO-S Gal4-NCOR/VP16-NR2E3 two-hybrid, luciferase | inhibition of corepressor binding, % at 3.98 µM | hit rate 0.35% among 360,000;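 active = inhibition above the mean of all tested compounds plus 3 SD, cut at about 70% in these data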;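 also: 0% = DMSO with NR2E3 transfected cells and 100% = cells lacking NR2E3 construct; higher means lower luciferase signal from less NR2E3 corepressor binding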
EP2 cAMP induct: EP2 receptor cAMP induction, counter-screens negative; calls only at 20 µM (by protocol); C6 glioma EP2 cells, cAMP HTRF induction; plus low (about EC15) PGE2 agonist; shares compounds with EP2 mod; hit rate 47% among 1,300;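 active = cAMP induction above 50% in the main assay while under 30% in all four parallel counter assays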;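 also: rat C6 glioma cells stably expressing human EP2 receptor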
NR2E3 ag confirm-1: confirmation of human NR2E3 nuclear receptor agonists; shares compounds with NR2E3 ag-1; cell-free NR2E3 corepressor release, TR-FRET, 5 h; activation (reported as inhibition), % at 3.98 µM; hit rate 39% among 360; AID 2379; in the data active = activation above about 20%
PPARg-NCOR2 ctr: PPARg-NCOR2 interaction agonism, NR2E3 counter-screen. TR-FRET PPARg-NCOR2 coregulator interaction, biochemical. AID 504787. shares compounds with NR2E3 ag-1. hit rate 45% among 360. inhibition, % at 3.98 µM; in the data active = inhibition above about 20%;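 also: 0% = DMSO vehicle and 100% = wells without protein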
NR2E3 ag confirm-2: NR2E3 agonism confirmed in two-hybrid assay; hit rate 51% among 2,300; AID 624378; shares compounds with NR2E3 ag-2; inhibition, % at 3.98 µM; CHO-S mammalian two-hybrid NR2E3-NCOR, luciferase luminescence;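 active = average inhibition above a cutoff equal to the mean inhibition of all tested compounds plus one SD, cut at about 70% in these data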;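 also: 0% = DMSO in NR2E3 cells and 100% = DMSO in cells lacking NR2E3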
GAL4-VP16 luc: GAL4-VP16 reporter inhibition in NR2E3 agonist counterscreen | shares compounds with NR2E3 ag-2 | CHO-S GAL4-VP16 luciferase reporter, luminescence | inhibition, % at 3.98 µM | hit rate 29% among 2,300 | AID 624379;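 active = mean inhibition above a cutoff equal to the average over all tested compounds plus one standard deviation, cut at about 70% in these data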;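 also: luciferase from a UAS reporter driven by GAL4-VP16 transactivation; 0% = DMSO with VP16-transfected cells and 100% = DMSO with cells lacking VP16; higher means less reporter light so more repression of VP16 activity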
Numbers without * were called inactive; ! = not confirmed by another sample.

`N#CC1=C(N)Oc2c(c(=O)oc3ccccc23)C1c1ccc2c(c1Cl)OCO2` (centres undefined) gave EP2 mod -6 and EP2 antag 6.
`O=C(c1cccs1)c1cn(Cc2ccccc2Cl)c2ccccc12` gave EP2 mod 74*, GASC-1 inh -1, NR2E3 ag-1 7, Furin inh -19, EP2 antag 9, NR2E3 ag-2 3 and EP2 cAMP induct inactive.
Screening O=C1C(=O)c2ccccc2-c2ccccc21 returned EP2 mod -38, GASC-1 inh -21, NR2E3 ag-1 37*, Furin inh -10, EP2 antag 45*, NR2E3 ag-2 68, NR2E3 ag confirm-1 39* and PPARg-NCOR2 ctr 84*.
CCCCCn1c(=O)c(C(=O)NCc2ccco2)c(O)c2ccccc21 was read as EP2 mod 58, GASC-1 inh 11, NR2E3 ag-1 3, Furin inh -26, EP2 antag 5 and NR2E3 ag-2 11.
`Nc1ccc(Cl)cc1C(=O)c1ccccc1Cl` gave EP2 mod 67*, GASC-1 inh -3, NR2E3 ag-1 -2, Furin inh -16, EP2 antag 13, NR2E3 ag-2 -25 and EP2 cAMP induct active.
`CC(=O)C1CC[C@H]2C3CC[C@H]4C[C@H](O)CC[C@]4(C)C3CC[C@]12C` (some centres undefined) gave EP2 mod 50, EP2 antag 19 and EP2 cAMP induct inactive.
`CCCOc1c(CN2C3CCC2CC(O)(c2ccc(OC)cc2)C3)cccc1OC` (centres undefined) gave EP2 mod -38 and EP2 antag 5.
CCCCn1c(=O)c(C(=O)NCc2ccco2)c(O)c2ccccc21 was read as EP2 mod 67*, GASC-1 inh -4, NR2E3 ag-1 4, Furin inh -21, EP2 antag 5, NR2E3 ag-2 -9 and EP2 cAMP induct active.
For COc1cc2c(cc1OC)[C@]13CCN4CC5=CCO[C@@H](CC(=O)O)[C@H]([C@H]5C[C@H]41)[C@@H]3N2 the results were EP2 mod 18 and EP2 antag 37.
`CCN1CC2(CO)CCC(O)C34C5CC6C(OC)CC(O)(C5C6OC)C(O)(C(OC)C23)C14` (centres undefined) gave EP2 mod -10 and EP2 antag 9.
For CN(C(=O)CN1C2CCC1CC(O)(c1ccccn1)C2)C1CCCCC1 (centres undefined) the results were EP2 mod 3.
For COCCNC(=O)c1c(NC(=O)c2ccc(Br)o2)n(Cc2ccccc2)c2nc3ccccc3nc12 the results were EP2 mod 39, GASC-1 inh 13, NR2E3 ag-1 23*, Furin inh -15, EP2 antag 11, NR2E3 ag-2 -6, NR2E3 ag confirm-1 -2 and PPARg-NCOR2 ctr 5.
C[C@]12CCC(=O)C=C1CCC1C2CC[C@@]2(C)C1CC[C@@H]2O (some centres undefined) was read as EP2 mod 73*, GASC-1 inh -3, EP2 antag 4, NR2E3 ag-2 -8 and EP2 cAMP induct active.
`CC[C@@H]1C(=O)OC[C@@H]1Cc1cncn1C` gave GASC-1 inh 5, NR2E3 ag-1 3 and NR2E3 ag-2 -1.
Screening Nc1ccc(Br)cc1C(=O)c1ccccc1 returned EP2 mod 83*, GASC-1 inh -4, NR2E3 ag-1 0, Furin inh -6, EP2 antag 2, NR2E3 ag-2 -10 and EP2 cAMP induct active.
O=C(Nc1ccccc1O)c1ccc(Cl)c(S(=O)(=O)N2CCCCCC2)c1 was read as EP2 mod -80 and EP2 antag 6.
CCOC(=O)c1c(NS(=O)(=O)c2ccccc2)n(CCCOC)c2nc3ccccc3nc12 was read as EP2 mod 6, GASC-1 inh -5, NR2E3 ag-1 38*, Furin inh 4, EP2 antag 7, NR2E3 ag-2 3, NR2E3 ag confirm-1 1 and PPARg-NCOR2 ctr -9.
COC(=O)c1cn(Cc2ccc(C#N)cc2)c2ccccc12 was read as EP2 mod 49 and EP2 antag 12.
N#Cc1ccccc1Cn1cc(C(=O)c2cccs2)c2ccccc21 was read as EP2 mod 29, GASC-1 inh 1, NR2E3 ag-1 1, Furin inh -14, EP2 antag 15 and NR2E3 ag-2 -26.
For C[C@]12CCC(=O)C=C1CCC1C2CC[C@@]2(C)C1CC[C@]2(C)O (some centres undefined) the results were GASC-1 inh -2 and NR2E3 ag-2 13.
`Cc1nc2c(=O)n(C)c(=O)nc-2n(C)n1` gave EP2 mod -164, GASC-1 inh 92*, NR2E3 ag-1 38*, Furin inh -19, EP2 antag 34, NR2E3 ag-2 114*, NR2E3 ag confirm-1 40*, PPARg-NCOR2 ctr 64*, NR2E3 ag confirm-2 100* and GAL4-VP16 luc 98*.
For Cc1ccc(CN2C(=O)CN=C(c3ccccc3)c3ccccc32)cc1 the results were EP2 mod 68*, GASC-1 inh -17, NR2E3 ag-1 0, Furin inh -11, EP2 antag 5, NR2E3 ag-2 6 and EP2 cAMP induct inactive.
For CC[C@@H]1C(=O)OC[C@@H]1Cc1cncn1C the results were EP2 mod 80*!, GASC-1 inh 6, NR2E3 ag-1 -1, Furin inh -7, EP2 antag 16, NR2E3 ag-2 1 and EP2 cAMP induct inactive.
`CN(C)Cc1ccccc1OC(=O)N(C)C` gave EP2 mod 3, GASC-1 inh -5, NR2E3 ag-1 4, Furin inh -18, EP2 antag 11 and NR2E3 ag-2 -11.

Screens from PubChem BioAssay.
